Results from ChEMBL document CHEMBL1135823, “Discovery and SAR of a novel selective and orally bioavailable nonpeptide classical competitive inhibitor class of protein-tyrosine phosphatase 1B” (J Med Chem, 2002).
Values joined by “and” are separate entries in the source; they are usually repeats but may differ in a detail not shown here. Identical values can stand only once.

How the values were obtained:
[1] = target: T1, Receptor-type tyrosine-protein phosphatase C (Homo sapiens, UniProt P08575); assay: Inhibitory effect against human CD45 tyrosine phosphatase using p-nitrophenyl phosphate substrate at a pH 7.0
T1 sequence (P08575 whole entry): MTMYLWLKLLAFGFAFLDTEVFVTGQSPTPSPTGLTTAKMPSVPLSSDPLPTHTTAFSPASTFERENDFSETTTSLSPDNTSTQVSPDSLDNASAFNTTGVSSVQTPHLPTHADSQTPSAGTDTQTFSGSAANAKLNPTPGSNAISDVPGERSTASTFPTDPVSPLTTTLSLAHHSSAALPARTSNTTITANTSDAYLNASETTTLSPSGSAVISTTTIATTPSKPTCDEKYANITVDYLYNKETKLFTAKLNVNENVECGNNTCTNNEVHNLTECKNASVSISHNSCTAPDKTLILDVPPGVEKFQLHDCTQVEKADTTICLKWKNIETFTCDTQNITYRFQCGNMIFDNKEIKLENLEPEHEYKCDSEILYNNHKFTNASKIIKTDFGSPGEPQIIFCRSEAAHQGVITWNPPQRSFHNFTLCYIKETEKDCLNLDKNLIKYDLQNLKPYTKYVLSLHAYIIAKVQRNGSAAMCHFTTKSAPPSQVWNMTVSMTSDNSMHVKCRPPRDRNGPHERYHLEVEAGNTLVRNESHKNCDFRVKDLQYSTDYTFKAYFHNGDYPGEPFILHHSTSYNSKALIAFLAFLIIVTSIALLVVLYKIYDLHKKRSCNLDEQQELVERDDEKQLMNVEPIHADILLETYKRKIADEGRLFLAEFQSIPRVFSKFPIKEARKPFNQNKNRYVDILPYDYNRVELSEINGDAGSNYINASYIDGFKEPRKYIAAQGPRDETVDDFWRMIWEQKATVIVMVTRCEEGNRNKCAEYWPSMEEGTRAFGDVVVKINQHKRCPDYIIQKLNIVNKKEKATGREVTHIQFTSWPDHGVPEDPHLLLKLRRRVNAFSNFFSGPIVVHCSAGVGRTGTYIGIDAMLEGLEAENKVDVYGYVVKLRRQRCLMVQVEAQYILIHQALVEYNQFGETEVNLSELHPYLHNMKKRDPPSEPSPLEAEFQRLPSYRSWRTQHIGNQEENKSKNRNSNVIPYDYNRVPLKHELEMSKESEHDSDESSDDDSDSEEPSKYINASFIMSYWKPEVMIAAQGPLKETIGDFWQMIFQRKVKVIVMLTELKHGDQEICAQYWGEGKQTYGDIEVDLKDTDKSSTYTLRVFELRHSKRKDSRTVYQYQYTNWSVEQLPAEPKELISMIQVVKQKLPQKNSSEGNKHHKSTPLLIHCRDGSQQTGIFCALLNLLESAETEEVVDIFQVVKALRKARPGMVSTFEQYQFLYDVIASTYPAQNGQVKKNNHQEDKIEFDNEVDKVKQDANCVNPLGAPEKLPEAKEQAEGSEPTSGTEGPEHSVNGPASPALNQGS
Method in brief: (§1)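 Ki from pNPP hydrolysis assays at pH 7 with recombinant PTPs (CD45, LAR, PTPα).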

[2] = Pharmacokinetic Parameter Vss was reported for Protein Tyrosine Phosphatase 1B; type: ADME, organism-based; settings: in vivo; read-out: Vss
[3] = Pharmacokinetic Parameter clearance was reported for Protein Tyrosine Phosphatase 1B; type: ADME, organism-based; settings: in vivo
[4] = target: Receptor-type tyrosine-protein phosphatase F (Homo sapiens, UniProt P10586); assay: Inhibitory effect against human Protein-tyrosine phosphatase Lar using p-nitrophenyl phosphate substrate at a pH 7.0; method in brief: as §1
[5] = Oral bioavailability; type: ADME, organism-based; settings: eutheria, in vivo, read-out: f (po)
[6] = Pharmacokinetic Parameter t1/2 was reported for Protein Tyrosine Phosphatase 1B; type: ADME, organism-based; settings: in vivo
[7] = target: T2, Tyrosine-protein phosphatase non-receptor type 1 (Homo sapiens, UniProt P18031); assay: Inhibitory effect against recombinant human protein-tyrosine phosphatase 1B (PTP1B), using p-nitrophenyl phosphate substrate at pH 5.5.
T2 sequence (P18031 whole entry): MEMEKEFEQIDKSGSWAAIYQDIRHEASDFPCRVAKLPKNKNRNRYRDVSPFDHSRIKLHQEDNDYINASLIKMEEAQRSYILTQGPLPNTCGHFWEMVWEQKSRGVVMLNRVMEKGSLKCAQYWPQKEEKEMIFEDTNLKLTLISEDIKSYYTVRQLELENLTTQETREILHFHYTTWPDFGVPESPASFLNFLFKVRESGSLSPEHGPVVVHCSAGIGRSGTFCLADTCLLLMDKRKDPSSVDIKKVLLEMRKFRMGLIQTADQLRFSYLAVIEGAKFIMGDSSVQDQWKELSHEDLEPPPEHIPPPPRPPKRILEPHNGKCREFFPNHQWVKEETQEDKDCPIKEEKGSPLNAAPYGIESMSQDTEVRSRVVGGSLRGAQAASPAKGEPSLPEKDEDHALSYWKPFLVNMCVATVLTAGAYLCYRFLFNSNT

[8] = target: Receptor-type tyrosine-protein phosphatase alpha (Homo sapiens, UniProt P18433); assay: Inhibitory effect against human Protein-tyrosine phosphatase alpha (PTPalpha) using p-nitrophenyl phosphate substrate at a pH 7.0; method in brief: as §1
[9] = target: T2, Tyrosine-protein phosphatase non-receptor type 1; assay: Inhibition of human recombinant Protein-tyrosine phosphatase 1B.
Method in brief: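 Enzyme is a soluble recombinant human PTP1B (residues 1–321). Ki is measured at pH 5.5 with p-nitrophenyl phosphate (pNPP) as substrate.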

Sequence of Receptor-type tyrosine-protein phosphatase alpha (P18433 whole entry): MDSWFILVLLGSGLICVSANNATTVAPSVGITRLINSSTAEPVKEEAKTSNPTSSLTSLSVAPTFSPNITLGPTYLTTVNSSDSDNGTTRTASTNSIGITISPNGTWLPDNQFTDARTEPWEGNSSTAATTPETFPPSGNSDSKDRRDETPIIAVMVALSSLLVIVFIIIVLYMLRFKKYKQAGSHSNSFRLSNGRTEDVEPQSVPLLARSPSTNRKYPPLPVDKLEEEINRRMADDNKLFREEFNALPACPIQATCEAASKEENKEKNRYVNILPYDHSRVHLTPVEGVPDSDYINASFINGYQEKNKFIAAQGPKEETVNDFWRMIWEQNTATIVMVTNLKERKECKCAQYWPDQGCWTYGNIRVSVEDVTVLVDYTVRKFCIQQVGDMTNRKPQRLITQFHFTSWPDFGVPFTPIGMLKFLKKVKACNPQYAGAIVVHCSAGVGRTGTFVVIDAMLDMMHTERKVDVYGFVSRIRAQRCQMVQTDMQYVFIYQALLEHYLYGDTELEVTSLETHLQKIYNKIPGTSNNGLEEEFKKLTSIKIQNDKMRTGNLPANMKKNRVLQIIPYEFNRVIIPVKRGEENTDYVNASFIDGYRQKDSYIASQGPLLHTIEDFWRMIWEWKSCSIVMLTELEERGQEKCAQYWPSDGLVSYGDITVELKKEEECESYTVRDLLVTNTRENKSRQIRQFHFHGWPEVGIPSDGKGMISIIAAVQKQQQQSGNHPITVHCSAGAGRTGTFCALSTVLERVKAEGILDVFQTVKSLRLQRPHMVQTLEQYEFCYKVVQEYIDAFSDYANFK
Sequence of Receptor-type tyrosine-protein phosphatase F (P10586 whole entry): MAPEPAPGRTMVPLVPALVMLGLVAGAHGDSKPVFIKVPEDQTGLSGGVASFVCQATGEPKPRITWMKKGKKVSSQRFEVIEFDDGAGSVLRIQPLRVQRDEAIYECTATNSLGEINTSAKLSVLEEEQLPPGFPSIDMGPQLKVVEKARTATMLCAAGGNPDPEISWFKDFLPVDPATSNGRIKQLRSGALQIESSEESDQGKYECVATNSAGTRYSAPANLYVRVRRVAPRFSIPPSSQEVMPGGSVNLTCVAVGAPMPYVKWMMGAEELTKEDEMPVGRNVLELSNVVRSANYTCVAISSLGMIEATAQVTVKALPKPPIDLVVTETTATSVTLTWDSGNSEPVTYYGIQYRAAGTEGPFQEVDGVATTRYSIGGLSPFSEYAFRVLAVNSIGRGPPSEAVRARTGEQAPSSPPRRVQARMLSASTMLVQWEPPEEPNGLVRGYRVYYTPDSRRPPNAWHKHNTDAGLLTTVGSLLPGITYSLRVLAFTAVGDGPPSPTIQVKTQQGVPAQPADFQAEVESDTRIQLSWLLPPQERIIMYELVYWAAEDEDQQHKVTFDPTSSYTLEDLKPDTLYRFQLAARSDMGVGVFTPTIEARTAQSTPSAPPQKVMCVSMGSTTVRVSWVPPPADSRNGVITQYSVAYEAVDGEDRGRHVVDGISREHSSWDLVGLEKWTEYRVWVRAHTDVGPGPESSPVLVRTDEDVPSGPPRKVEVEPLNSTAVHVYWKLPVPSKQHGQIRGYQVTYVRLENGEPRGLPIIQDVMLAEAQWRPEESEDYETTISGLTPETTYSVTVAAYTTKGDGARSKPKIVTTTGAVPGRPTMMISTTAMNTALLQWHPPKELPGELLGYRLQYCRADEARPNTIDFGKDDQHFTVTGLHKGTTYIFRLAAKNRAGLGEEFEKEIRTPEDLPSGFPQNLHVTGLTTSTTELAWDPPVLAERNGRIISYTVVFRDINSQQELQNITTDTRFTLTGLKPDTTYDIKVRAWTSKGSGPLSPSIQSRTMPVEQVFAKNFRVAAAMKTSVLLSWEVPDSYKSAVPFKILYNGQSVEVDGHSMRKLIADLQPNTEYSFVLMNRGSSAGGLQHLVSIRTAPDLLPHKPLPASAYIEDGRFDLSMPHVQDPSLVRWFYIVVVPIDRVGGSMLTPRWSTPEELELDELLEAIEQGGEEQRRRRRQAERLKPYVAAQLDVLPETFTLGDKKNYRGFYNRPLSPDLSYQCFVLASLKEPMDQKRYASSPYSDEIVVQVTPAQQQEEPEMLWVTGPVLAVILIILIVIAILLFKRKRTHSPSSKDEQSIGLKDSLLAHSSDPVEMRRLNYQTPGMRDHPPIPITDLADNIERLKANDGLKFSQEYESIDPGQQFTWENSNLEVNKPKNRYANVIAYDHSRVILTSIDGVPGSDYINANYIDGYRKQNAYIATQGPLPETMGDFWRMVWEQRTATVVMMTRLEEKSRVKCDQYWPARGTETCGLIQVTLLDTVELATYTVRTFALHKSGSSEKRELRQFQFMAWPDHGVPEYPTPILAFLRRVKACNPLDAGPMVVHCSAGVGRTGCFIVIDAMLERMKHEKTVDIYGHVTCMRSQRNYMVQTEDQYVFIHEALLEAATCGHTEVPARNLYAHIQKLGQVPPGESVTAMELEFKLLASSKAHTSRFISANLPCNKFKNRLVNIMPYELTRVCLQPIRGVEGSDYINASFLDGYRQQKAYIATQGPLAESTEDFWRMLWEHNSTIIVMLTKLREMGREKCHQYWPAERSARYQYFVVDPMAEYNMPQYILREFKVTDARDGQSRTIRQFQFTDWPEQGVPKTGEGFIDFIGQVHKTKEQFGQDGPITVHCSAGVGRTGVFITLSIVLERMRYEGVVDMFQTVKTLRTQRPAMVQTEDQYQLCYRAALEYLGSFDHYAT

Which Ki [1] does the source give for `O=C(O)C(=O)Nc1sc2c(c1C(=O)O)CCN(CCc1ccccc1)C2` here?
The Ki was 1400 µM.

What about the Vd [2] of the same compound?
Its Vd is 0.9 L/kg.

And the clearance [3]?
The clearance was 6.4 mL/min/kg.

And the Ki [4]?
Its Ki is 2100 µM.

What about the bioavailability [5] of the same compound?
The bioavailability was 13%.

What about the half-life [6] of the same compound?
Its half-life is 2.82 h.

And the Ki [7]?
Its Ki is 0.27 µM.

And the Ki [8]?
Its Ki is 2100 µM.

What about the Ki [9] of the same compound?
The Ki was 3.2 µM and 7.2 µM.
